For nine compounds, CPM x1000, Km and Vmax results are on record in ChEMBL document CHEMBL1128328, “Identification of efficient pentapeptide substrates for the tyrosine kinase pp60c-src” (J Med Chem, 1995).

In data set [1] the target is Proto-oncogene tyrosine-protein kinase Src (Homo sapiens) (UniProt P12931). The data set can be described thus: Incorporation of 32P into phosphopeptide product (1 mM) in pp60c-src phosphorylation assay. A digest of the protocol: (§1)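 Human pp60c-src (baculovirus/SF9 recombinant, partially purified), 10 units in 40 µL; 138 mM MOPS pH 7.1, 0.64 mM MgCl2 (calculated free Mg2+ 0.44 mM), BSA 0.37 mg/mL, 200 µM [γ-32P]ATP, 20 µM ADP; peptide at 1 or 3 mM final; 30 min, 30 °C; acid molybdate quench; PEI-cellulose column, 1 M LiCl elution, Cerenkov counting; triplicate, no-peptide blank subtracted.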

The target is the same in data set [2]. The data set can be described thus: Incorporation of 32P into phosphopeptide product (3 mM) in pp60c-src phosphorylation assay. The essentials:
as §1

Data set [3] relates to CC[C@H](C)[C@H](NC(=O)[C@H](C)NC(=O)[C@H](CC(=O)O)NC(=O)[C@H](CCC(=O)O)NC(C)=O)C(=O)N[C@@H](Cc1ccc(O)cc1)C(N)=O. Nature of the data set: (§2) Michaelis-Menten (Km) constant for peptide phosphorylation by pp60src. A digest of the protocol: (§3)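 Same pp60c-src reaction (pH 7.1 MOPS, 200 µM [γ-32P]ATP, 20 µM ADP, 30 min, 30 °C, PEI-cellulose/Cerenkov readout). Two peptide levels, near and ~10× estimated Km (200 µM/2 mM, 25/300 µM, or 50 µM/1 mM depending on peptide). Initial velocities in 4–6 repeats per level, minus zero-time blank. Apparent values from Cornish-Bowden direct linear plot.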

Data set [4] concerns CC[C@H](C)[C@H](NC(=O)[C@H](CCC(=O)O)NC(=O)[C@H](CCC(=O)O)NC(=O)[C@H](CCC(=O)O)NC(=O)[C@H](C)N)C(=O)N[C@@H](Cc1ccc(O)cc1)C(=O)NCC(=O)N[C@@H](CCC(=O)O)C(=O)N[C@@H](Cc1ccccc1)C(=O)N[C@@H](CCC(=O)O)C(=O)N[C@@H](C)C(=O)N[C@@H](CCCCN)C(=O)N[C@@H](CCCCN)C(=O)N[C@@H](CCCCN)C(=O)N[C@@H](CCCCN)C(=O)O. The description is as §2. A digest of the protocol: as §3
Data set [5] concerns CC[C@H](C)[C@H](NC(C)=O)C(=O)N[C@@H](Cc1ccc(O)cc1)C(=O)NCC(=O)N[C@@H](CCC(=O)O)C(=O)N[C@@H](Cc1ccccc1)C(N)=O. Described as §2. A digest of the protocol: as §3
Data set [6] deals with CC[C@H](C)[C@H](NC(=O)[C@H](C)NC(=O)[C@H](CC(=O)O)NC(=O)[C@H](CCC(=O)O)NC(C)=O)C(=O)N[C@@H](Cc1ccc(O)cc1)C(N)=O. Nature of the data set: (§4) Maximum enzyme velocity(Vmax) of peptide phosphorylation by pp60src. A digest of the protocol: as §3
Data set [7] deals with CC[C@H](C)[C@H](NC(=O)[C@H](CCC(=O)O)NC(=O)[C@H](CCC(=O)O)NC(=O)[C@H](CCC(=O)O)NC(=O)[C@H](C)N)C(=O)N[C@@H](Cc1ccc(O)cc1)C(=O)NCC(=O)N[C@@H](CCC(=O)O)C(=O)N[C@@H](Cc1ccccc1)C(=O)N[C@@H](CCC(=O)O)C(=O)N[C@@H](C)C(=O)N[C@@H](CCCCN)C(=O)N[C@@H](CCCCN)C(=O)N[C@@H](CCCCN)C(=O)N[C@@H](CCCCN)C(=O)O. Described as §4. A digest of the protocol:
as §3

Data set [8] relates to CC[C@H](C)[C@H](NC(C)=O)C(=O)N[C@@H](Cc1ccc(O)cc1)C(=O)NCC(=O)N[C@@H](CCC(=O)O)C(=O)N[C@@H](Cc1ccccc1)C(N)=O. The description is as §4. A digest of the protocol: as §3

With Ac-EGTYG-NH2, the CPM x1000 amounted to 63.5 in data set [1] and 89.5 in data set [2].
Compound H-RRLIEDAEYAARG-OH registered a CPM x1000 in data set [2] of 80.3.
In turn, Ac-GEGTYGV-NH2 yielded a CPM x1000 in data set [2] of 120.
For the compound Ac-EDAIY-NH2, the CPM x1000 in data set [1] is 403.
Still for that read-out and setting: then `CC[C@H](C)[C@H](NC(=O)[C@H](CCC(=O)O)NC(=O)[C@H](CCC(=O)O)NC(=O)[C@H](CCC(=O)O)NC(=O)[C@H](C)N)C(=O)N[C@@H](Cc1ccc(O)cc1)C(=O)NCC(=O)N[C@@H](CCC(=O)O)C(=O)N[C@@H](Cc1ccccc1)C(=O)N[C@@H](CCC(=O)O)C(=O)N[C@@H](C)C(=O)N[C@@H](CCCCN)C(=O)N[C@@H](CCCCN)C(=O)N[C@@H](CCCCN)C(=O)N[C@@H](CCCCN)C(=O)O`, with 702.
Regarding Ac-EDAEYA-NH2, the CPM x1000 in data set [2] was 28.5.
In the case of “Proto-oncogene tyrosine-protein kinase Src (Homo sapiens) (from UniProt P12931)”, the results for the Km in data set [3], in data set [4] and in data set [5] were 880 µM, 100 µM and 368 µM, respectively. The Vmax (commonly the top rate of the reaction or transport when substrate is in excess) was 1.86 µM/min/mg in data set [6], 3.06 µM/min/mg in data set [7] and 1.02 µM/min/mg in data set [8].
In turn, Ac-DAEYA-NH2 returned a CPM x1000 in data set [2] of 23.4.
For Ac-IYGEF-NH2, in data set [1], the CPM x1000 came out at 497.
